According to ChEMBL document CHEMBL2176964, “Small molecule inhibitors of Bacillus anthracis protective antigen proteolytic activation and oligomerization” (J Med Chem, 2012):
Active and inactive are the calls of the source. No cut-off for these calls is given here.

Legend:
[1] = system: HT-1080; experiment: Cytotoxicity against human HT1080 cells at 10 to 100 uM by MTT assay; type: cell-based; settings: ht-1080, 100 µM
How it was run: (§1)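 Compound toxicity was measured in serum-free DMEM with 10 mM Hepes pH 7.3 and gentamicin at 37°C, by MTT read-out. There were two exposure schemes: a 5-h exposure, or a 54-h incubation in which the inhibitor was removed from the medium after 5 h. MTT cannot distinguish growth inhibition from toxicity.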

[2] = target: Protective antigen (Bacillus anthracis) (UniProt P13423); experiment: Inhibition of Bacillus anthracis Protective antigen-mediated cytotoxicity in human HT1080 cells by MTT assay in presence of fetal bovine serum; type: cell-based; settings: HT-1080
[3] = target: Protective antigen (Bacillus anthracis) (UniProt P13423); experiment: Inhibition of human furin-mediated Bacillus anthracis PA83 cleavage at 1 to 100 uM after 1 hr by Western blot analysis
How it was run: (§2)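 Substrate at 100 nM (purified PA for PA83 cleavage; TGFα-PE38 with a furin-cleavable RKKR linker) was mixed with 1, 10 or 100 μM inhibitor, or 1% DMSO. Buffer: 50 mM Hepes pH 7.5, 2 mM CaCl2, 0.5 mM EDTA, 0.2% octyl glucoside. Soluble human furin was added at 1 nM final for 1 h at 37°C. The reaction was boiled in SDS dye, run on a 4–20% gel and blotted with anti-PA or anti-Pseudomonas exotoxin serum.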

[4] = target: Protective antigen (Bacillus anthracis) (UniProt P13423); experiment: Inhibition of Bacillus anthracis Protective antigen assessed as reduction in PA83 level in CHO C4 cells at 100 uM after 1 hr by Western blot analysis relative to untreated-control in presence of lethal factor; type: cell-based
[5] = target: Protective antigen (Bacillus anthracis) (UniProt P13423); experiment: Inhibition of Bacillus anthracis Protective antigen-mediated cytotoxicity in RAW264.7 cells at 10 uM compound co-treated for 5 hrs with antigen by MTT assay in presence of lethal factor; type: cell-based
[6] = target: Protective antigen (Bacillus anthracis) (UniProt P13423); experiment: Inhibition of Bacillus anthracis Protective antigen assessed as reduction in PA63 level in CHO C4 cells at 100 uM after 1 hr by Western blot analysis relative to untreated-control; type: cell-based
[7] = organism: Homo sapiens; experiment: Inhibition of human furin-mediated TGFalpha-PE38 cleavage at 1 to 100 uM after 1 hr by Western blot analysis; how it was run: as §2
[8] = target: Protective antigen (Bacillus anthracis) (UniProt P13423); experiment: Inhibition of Bacillus anthracis Protective antigen assessed as reduction in PA83 level in CHO C4 cells at 100 uM after 1 hr by Western blot analysis relative to untreated-control; type: cell-based
[9] = target: Protective antigen (Bacillus anthracis) (UniProt P13423); experiment: Inhibition of Bacillus anthracis Protective antigen-mediated cytotoxicity in RAW264.7 cells by MTT assay in presence of fetal bovine serum; type: cell-based
[10] = target: Protective antigen (Bacillus anthracis) (UniProt P13423); experiment: Inhibition of Bacillus anthracis Protective antigen-mediated cytotoxicity in RAW264.7 cells at 3 uM compound co-treated for 5 hrs with antigen measured after 48 hrs by MTT assay in presence of FP59; type: cell-based
[11] = system: RAW264.7; experiment: Cytotoxicity against mouse RAW264.7 cells at 10 to 100 uM by MTT assay; type: cell-based; settings: raw264.7, 100 µM; how it was run: as §1
[12] = target: Protective antigen (Bacillus anthracis) (UniProt P13423); experiment: Inhibition of Bacillus anthracis Protective antigen-mediated cytotoxicity in RAW264.7 cells at 100 uM compound co-treated for 5 hrs with antigen measured after 48 hrs by MTT assay in presence of FP59; type: cell-based
[13] = target: Protective antigen (Bacillus anthracis) (UniProt P13423); experiment: Inhibition of Bacillus anthracis Protective antigen-mediated cytotoxicity in HT1080 cells at 100 uM compound co-treated for 5 hrs with antigen measured after 48 hrs by MTT assay in presence of FP59; type: cell-based; settings: HT-1080
[14] = target: Protective antigen (Bacillus anthracis) (UniProt P13423); experiment: Inhibition of matrix metalloprotease activated Bacillus anthracis Protective antigen-mediated cytotoxicity in HT1080 cells at 100 uM compound co-treated for 5 hrs with antigen measured after 48 hrs by MTT assay in presence of FP59; type: cell-based; settings: HT-1080
[15] = target: Protective antigen (Bacillus anthracis) (UniProt P13423); experiment: Inhibition of Bacillus anthracis Protective antigen-mediated cytotoxicity in RAW264.7 cells at 100 uM compound co-treated for 5 hrs with antigen by MTT assay in presence of lethal factor; type: cell-based
[16] = system: RAW264.7; experiment: Cytotoxicity against mouse RAW264.7 cells compound incubated at 10 to 100 uM for extended period by MTT assay; type: cell-based; settings: raw264.7, 100 µM; how it was run: as §1
[17] = system: HT-1080; experiment: Cytotoxicity against human HT1080 cells compound incubated at 10 to 100 uM for extended period by MTT assay; type: cell-based; settings: ht-1080, 100 µM; how it was run: as §1
[18] = target: Protective antigen (Bacillus anthracis) (UniProt P13423); experiment: Inhibition of Bacillus anthracis Protective antigen-mediated cytotoxicity in RAW264.7 cells compound co-treated for 5 hrs with antigen by MTT assay in presence of lethal factor; type: cell-based

Protective antigen (Bacillus anthracis), sequence (P13423 whole entry): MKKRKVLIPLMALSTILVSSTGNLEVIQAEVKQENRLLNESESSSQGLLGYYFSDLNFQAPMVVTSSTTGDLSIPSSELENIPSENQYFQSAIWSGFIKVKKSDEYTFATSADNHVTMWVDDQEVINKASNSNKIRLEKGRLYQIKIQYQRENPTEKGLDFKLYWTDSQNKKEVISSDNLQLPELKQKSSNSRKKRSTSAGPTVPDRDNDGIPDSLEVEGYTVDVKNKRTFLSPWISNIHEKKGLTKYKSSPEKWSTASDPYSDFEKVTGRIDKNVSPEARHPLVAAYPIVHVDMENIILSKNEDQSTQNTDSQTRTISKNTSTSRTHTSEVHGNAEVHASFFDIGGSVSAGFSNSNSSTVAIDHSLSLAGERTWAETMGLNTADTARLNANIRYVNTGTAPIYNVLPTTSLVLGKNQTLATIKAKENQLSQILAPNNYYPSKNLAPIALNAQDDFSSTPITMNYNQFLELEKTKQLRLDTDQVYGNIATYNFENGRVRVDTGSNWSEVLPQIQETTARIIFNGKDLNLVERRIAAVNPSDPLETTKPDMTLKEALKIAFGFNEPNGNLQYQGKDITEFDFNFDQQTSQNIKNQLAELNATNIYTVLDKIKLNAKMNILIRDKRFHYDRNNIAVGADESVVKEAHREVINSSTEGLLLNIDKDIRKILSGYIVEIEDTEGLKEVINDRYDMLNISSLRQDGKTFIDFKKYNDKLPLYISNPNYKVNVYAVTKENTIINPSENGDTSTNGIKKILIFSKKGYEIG

Compound	Activity [1]	inhibition [2]	inhibition [3]	inhibition [4]	inhibition [5]	inhibition [6]	inhibition [7]	inhibition [8]	inhibition [9]	inhibition [10]	Activity [11]	inhibition [12]	inhibition [13]	inhibition [14]	inhibition [15]	Activity [16]	Activity [17]	inhibition [18]
NC(=O)c1ccccc1NC(=O)c1ccc(C(=O)Nc2ccccc2C(N)=O)cc1	Non-toxic	inactive	inactive	inactive	Active	Active	inactive	inactive	inactive	Active	Non-toxic	–	–	–	–	–	–	–
O=c1c(O)c(-c2ccc(O)c(O)c2)oc2cc(O)cc(O)c12	–	inactive	inactive	inactive	–	inactive	inactive	inactive	inactive	–	–	Active	Active	Active	Active	–	–	–
Oc1ccccc1/C=N/c1ccc(Cc2ccc(/N=C/c3ccccc3O)c(O)c2)cc1O	–	inactive	Active	inactive	Active	Active	inactive	inactive	inactive	Active	–	–	–	–	–	Toxic	Toxic	–
NC(=O)c1ccccc1NC(=O)c1cccc(C(=O)Nc2ccccc2C(N)=O)c1	–	–	–	–	–	–	–	–	–	–	–	–	–	–	–	–	–	Active
